# Experimental data taken from PubChem BioAssay AID588621 (Sanford-Burnham Center for Chemical Genomics, 2011).
# Among all 360,000 compounds or so, about 890 (0.25%) were called active. This excerpt belongs to a sample that is enriched for actives. A number with no mark means an inactive call.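 The calls were made as follows: active = inhibition at 20 µM, scaled per plate between control wells, above about 37% (limit read from the data); inactive = the rest.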
# Target: Tyrosine-protein phosphatase non-receptor type 5 (Homo sapiens) (UniProt P54829)
# Sequence (P54829 whole entry, looked up): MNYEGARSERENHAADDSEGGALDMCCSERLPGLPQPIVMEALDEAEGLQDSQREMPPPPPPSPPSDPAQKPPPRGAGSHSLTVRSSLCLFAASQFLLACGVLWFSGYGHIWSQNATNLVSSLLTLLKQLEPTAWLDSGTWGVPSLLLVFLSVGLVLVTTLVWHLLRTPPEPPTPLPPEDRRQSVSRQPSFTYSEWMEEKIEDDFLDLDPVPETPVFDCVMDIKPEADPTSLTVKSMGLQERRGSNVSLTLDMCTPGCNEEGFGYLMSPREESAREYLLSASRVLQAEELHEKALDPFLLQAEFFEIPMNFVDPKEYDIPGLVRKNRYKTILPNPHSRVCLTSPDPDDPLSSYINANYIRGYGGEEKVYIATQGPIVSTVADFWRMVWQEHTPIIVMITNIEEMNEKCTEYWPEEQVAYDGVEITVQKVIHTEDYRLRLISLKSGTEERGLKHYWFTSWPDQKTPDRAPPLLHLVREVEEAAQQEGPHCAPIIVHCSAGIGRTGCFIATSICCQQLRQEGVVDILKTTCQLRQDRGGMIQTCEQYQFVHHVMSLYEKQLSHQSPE
# Experiment: STEP phosphatase inhibitors, primary screen, biochemical, fluorescence intensity, uHTS (AID 588621);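 also: 0% = DMSO with enzyme and substrate and 100% = substrate only without enzyme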
# Conditions: recombinant STEP, OMFP fluorogenic substrate, at 20 µM, stronger effect = higher value
# In short: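 System: isolated STEP enzyme; schedule: 20 min enzyme reaction at room temperature, protected from light; medium: Bis-Tris buffer pH 6.0, 2.5 mM DTT, 0.005% Tween 20; signal: fluorescence, 480/540 nm; dosing: single compound dose of 20 µM, 1% DMSO final; also added: OMFP substrate, 25 µM final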
row,SMILES,inhibition
1,O=C(c1cc2nc(-c3ccccc3)cc(-c3ccccc3)n2n1)N1CCC2(CC1)OCCO2,0.4%
2,COc1ccc(-n2c(-c3ccccc3)nc3ccccc3c2=O)cc1,-0.9%
3,COc1ccc(N2C(=O)/C(=C/c3ccco3)C(=O)NC2=S)cc1,63.7% (active)
4,CN(C)CCN(CC1CCCN(Cc2ccccc2F)C1)C(=O)Cc1ccc(F)c(F)c1 (stereo not given),-2%
5,CC1CC=CCC12C(=O)NC(=S)NC2=O (stereo not given),0%
